Experimental data collected from several papers.
Protocols differ between the studies behind these lines.
Medium: plasma

`CNC(=O)n1ccc2cc(Oc3ccnc(NC(=O)c4ccc(C5CCN(CCO)CC5)cc4)c3)c(OCCOC)cc21` has a Tmax of 2 h (human; oral; 35 mg; single dose, healthy volunteers).
With `COc1ccc([C@@H](O)c2cc(-c3ncnc4cc(N5CCOCC5)ccc34)c(F)cc2Cl)nn1` the Tmax was 1.03 h (human; oral; 250 mg; single dose, patients).
`Cc1ccc(C(=O)Nc2ccc(CN3CCN(C)CC3)c(C(F)(F)F)c2)cc1C#Cc1cnc2[nH]ncc2c1` gave a Tmax of 8 h (human; oral; 20 mg; healthy volunteers).
`Cl.[2H]C([2H])([2H])CC(=O)c1cnc(NC(=O)C2CC2)cc1Nc1cccc(-c2ncn(C([2H])([2H])[2H])n2)c1OC` has a Tmax of 1.6 h (human; oral; 10 mg; multiple doses, once daily, fasted).
The Tmax of `NS(=O)(=O)OC[C@@H]1C[C@@H](n2ccc3c(N[C@H]4CCc5ccccc54)ncnc32)C[C@@H]1O` is reported as 1.03 h (human; intravenous; 20 mg/m²; patients).
`Cn1cc(Nc2nc(N)nc(-c3cccc(-n4ccc5cc(C6CC6)cc(F)c5c4=O)c3CO)n2)cn1` has a Tmax of 4 h (human; oral; 900 mg; single dose, fasted, suspension).
For `CC(C)n1c(Nc2cccnc2)nc2cnc(Nc3ccc(N4CCN(C)CC4)cc3)nc21`, the Tmax was 1.5 h (male human; oral; 100 mg; single dose, healthy volunteers).
The Tmax of `CN1CC[C@@H](c2c(O)cc(O)c3c(=O)cc(-c4ccc(C(F)(F)F)cc4Cl)oc23)[C@@H]1CO` is reported as 5.2 h (human; oral; 200 mg; patients).
For `C[C@H](O)C(=O)C1=Nc2c(nc(N)[nH]c2=O)NC1`, the Tmax was 4 h (human; oral; 20 mg/kg; single dose, healthy volunteers).
